Measurements taken from the EternaBench riboswitch data.

System: MS2 coat protein
Assay: apparent Kd, MS2 coat protein; higher = weaker binding; RNA-MaP array; FMN 200 µM where present
Procedure, shortened: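 The apparent Kd comes from binding curves fitted cluster by cluster, filtered, and summarised as a median. Those curves followed SNAP-549-labelled MS2 coat protein from 0.7 or 1.5 nM, doubling to 3 µM, on Illumina sequencing-chip clusters where stalled E. coli RNA polymerase had transcribed the designs, without and then with constant ligand. The buffer was 100 mM Tris-HCl pH 7.5, 80 mM KCl, 4 mM MgCl2, BSA, DTT, yeast tRNA and Tween-20, and green signal was normalised to red-channel RNA signal and control-cluster median Fmax.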

[1] = designed as: OFF switch for flavin mononucleotide, no ligand
[2] = ligand present: flavin mononucleotide, designed as: OFF switch for flavin mononucleotide
[3] = designed as: ON switch for flavin mononucleotide, no ligand
[4] = ligand present: flavin mononucleotide, designed as: ON switch for flavin mononucleotide

## UCUUUGUGAGGAUAUCAGUAGUAAAUAAAUAAAAUUACUACUGAGAAGGCACAUGAGGAUCACCCAUGUUCCUU
[1]
  apparent Kd: 12.1 nM
[2]
  apparent Kd: 24.4 nM

## GGGUACAUCGGAGGAUAUCAUGUAAAUACAUGAGGAUCACCCAUGUCGAUGGAGACAUCCGAGAUUGAGAAGGCCGAUGUACCG
[3]
  apparent Kd: 29.3 nM
[4]
  apparent Kd: 13.3 nM

## GUCCUUAGCGAGGAUAUCGGGCGGGUUUUUGUUUGAGAAGGCGUGACAUGAGGAUCACCCAUGUGGCGCGUGGG
[1]
  apparent Kd: 39.2 nM
[2]
  apparent Kd: 69.7 nM

## CACAAGAAAGUCGAAGGUUGAAGUAGAAGGACUACAACAUGACAUGAGGAUCACCCAUGUGCUAAGUAGGAUAUGCUUUAAUCG
[1]
  apparent Kd: 5.63 nM
[2]
  apparent Kd: 5.47 nM

## AUUAUAUAGCAAGGAUAUAGAAUAUUAUUUUAACAUGAGGAUCACCCAUGUAACCUUAUGUGUAGCUAGAAGGUGCAUUUAUUA
[1]
  apparent Kd: 73.2 nM
[2]
  apparent Kd: 109 nM

## UGGAUGUAGGAGAAGGAGGACUUCAUGAGGAUCACCCAUGUGUUAGUACUUAGGAUAUUUGACAACAUGAGGAUCACCCAUGUC
[3]
  apparent Kd: 138 nM
[4]
  apparent Kd: 113 nM

## AUACAUGAGGAUCACCCAUGUUACUGGGUCUAUAUAGAACGUAGAAGGAUGUAUUUACACAUAACAUAGGAUAUACUUUAUAGU
[1]
  apparent Kd: 55.2 nM
[2]
  apparent Kd: 41.9 nM

## UGCAUGUAAGGAUAUGCAUCCGCCAACGAACCGGCGGCACAGCAGAAGGUACAUGAGGAUCACCCAUGUGUCCC
[1]
  apparent Kd: 34.8 nM
[2]
  apparent Kd: 195 nM

## GGUUGGCGAGGAUAUACAUGAGGAUCACCCAUGUGGUCCUGUGGCUGAUCUUGCCUUUGUAGAAGGCGCGGGUC
[1]
  apparent Kd: 49.4 nM
[2]
  apparent Kd: 45.3 nM

## GGAUCGGACAGAGGAUAUACGUGCUAGAGAUACUAGCAAAAUUUCCUCACAUGAGGAUCACCCAUGUAGAAGGCUGUCCUAUCG
[1]
  apparent Kd: 15.9 nM
[2]
  apparent Kd: 327 nM

## GGAUAGGACAGAGGAUAUACGUGCUAGAGAUACUAGCAAUAUUUCCUCACAUGAGGAUCACCCAUGUAGAAGGCUGUCCUAUCG
[1]
  apparent Kd: 6.26 nM
[2]
  apparent Kd: 73.7 nM

## GGAAGUCAAAGACUUCCUUAACGAACAUGAGGAUCACCCAUGUAGGAUAUGCUACUCAAAGAGUAGCAGAAGGACAUGUGUCUU
[1]
  apparent Kd: 32.1 nM
[2]
  apparent Kd: 168 nM

## UCGCCAGGUACAGGAUAUGUGGAUCAGUUAAGUAACUUACUGAACAUGAGGAUCACCCAUGUAUCACAGAAGGGUGCCUCAAAA
[3]
  apparent Kd: 164 nM
[4]
  apparent Kd: 11.1 nM

## UGUUGUAAUACAGGAUAUCUAUUAUUUUUAUUUAGAGAAGGGUAAUCACAUGAGGAUCACCCAUGUAUAUACGAGGAAGAAGAG
[3]
  apparent Kd: 186 nM
[4]
  apparent Kd: 182 nM

## UUCAAGUUGCGAGGAUAUCGUGUUAACAUGAGGAUCACCCAUGUAAAGGUUUAUUAAAUAAUCUUCGAGAAGGCGCUUAAUGUA
[3]
  apparent Kd: 24.1 nM
[4]
  apparent Kd: 20.8 nM

## GUAGAGAUUACAUGAGGAUCACCCAUGUCAGAACGGGUAAUCAGAAGGUAUUAUUAGAGAAAGGGUAAGGAUAUGAUUUUUUAU
[3]
  apparent Kd: 735 nM
[4]
  apparent Kd: 617 nM

## CUUUUGGGAGGAUAUACAUGAGGAUCACCCAUGUGGUCGUGACCAAGUAAGCGCACUCGUAGAAGGCCCACGAC
[1]
  apparent Kd: 66.7 nM
[2]
  apparent Kd: 98 nM

## GCCAUCGCAUGAGGAUAUGCUCCCGUUUCGGGAGCAGAAGGCAUGUCAUAAGACAUGAGGAUCACCCAUGUAGAUAAGAUGGCA
[3]
  apparent Kd: 310 nM
[4]
  apparent Kd: 11.4 nM

## UAAAUUAACAAGAAGGCUAACAUGAGGAUCACCCAUGUUGUACAUGGAUAUAGAGGAUAUUGCUAAUAAUUAUUUAUCAUAAUU
[1]
  apparent Kd: 24.4 nM
[2]
  apparent Kd: 20.1 nM

## AGUCGGAGCAGAGGAUAUACAUGAGGAUCACCCAUGUAAAUGGAAGAAGACUGGAAACAGUCAAUGUAGAAGGCUGCUCCGACA
[1]
  apparent Kd: 121 nM
[2]
  apparent Kd: 625 nM

## GGUGGACAUGAGGAUCACCCAUGUGAGGAUAUCGGCUGGUACGUGUUGGCUGGCUUCUCGAGAAGGCACAUAGU
[1]
  apparent Kd: 64.7 nM
[2]
  apparent Kd: 75.4 nM

## GCGCAGCUGGGUGAGGAUAUCGGUGGUAAAACAUGAGGAUCACCCAUGUCCGGAGCUCGGACUUCCGAGAAGGCACCCGGCUGCA
[3]
  apparent Kd: 39 nM
[4]
  apparent Kd: 9.8 nM

## AGUCAGAGCAGAGGAUAUAUACAUGAGGAUCACCCAUGUGACUGACUAUGCUAGAAAUAGUAUGUAUAGAAGGCUGCUCUGACA
[1]
  apparent Kd: 188 nM
[2]
  apparent Kd: 466 nM

## UUGGACGUCGUAGGAUAUGUAGGAUAUUCCUACAUGAGGAUCACCCAUGUCGACAUGGAAGAAGGACAGAAGGACGAUGUCCAU
[3]
  apparent Kd: 238 nM
[4]
  apparent Kd: 4.22 nM

## UGUGCGUUGAUCUUCGAUCGGAGUACAUGAGGAUCACCCAUGUAGGAUAUUCAAAGACGCAGAUAGAAGAAGGACAUCGGUUUC
[1]
  apparent Kd: 10.6 nM
[2]
  apparent Kd: 9.43 nM

## UAUAUGUCAGGAUAUUAGUUGAGUUAGAAUUUAUCCUCUGCUGAGAAGGGACAUGAGGAUCACCCAUGUUCCUC
[1]
  apparent Kd: 15.1 nM
[2]
  apparent Kd: 31.5 nM

## GACAGUGCUAAUAAAUAAGAUCUACAUGAGGAUCACCCAUGUAAGGAUAUCGUCAGGAAUACUGACGAGAAGGUACAUGCACUG
[1]
  apparent Kd: 15.4 nM
[2]
  apparent Kd: 26.2 nM

## ACUUGGUUACAGAAGGGCAUUUAUAAUUAUCAUUACUCAUCCUAUGUUUGCAGGAUAUGUUUAACAUGAGGAUCACCCAUGUAC
[3]
  apparent Kd: 171 nM
[4]
  apparent Kd: 97.6 nM

## GAGGGUUAAGGAUAUACAUGAGGAUCACCCAUGUAUGGCAAGCCAUAAUCCUCAUUAAGUAGAAGGUAACCUUC
[1]
  apparent Kd: 11.7 nM
[2]
  apparent Kd: 15.3 nM

## GCACGGCAUGUAGGAUAUCGAGCUCCGGGAGCUCGAGAAGGACAUGAGGAUCACCCAUGUGCUCACAGUGAGUGAGCGCUGUGC
[1]
  apparent Kd: 23.9 nM
[2]
  apparent Kd: 93.5 nM

## UUUGGGUGGCUGGAGGAUAUUCUUGUGGUUACAUGAGGAUCACCCAUGUGUCGCGCGGUACGCGAGGAGAAGGCUGGCGGCCGUU
[3]
  apparent Kd: 327 nM
[4]
  apparent Kd: 56.2 nM

## GGGUACAUCGGAGGAUAUCAUGUAAAUACAUGAGGAUCACCCAUGUCGAUUGAGACAUCGGAGAUUGAGAAGGCCGAUGUACCG
[3]
  apparent Kd: 74.5 nM
[4]
  apparent Kd: 534 nM

## AUAGUUAGUAUAGAUGAGGGCAGCAGAAGGCAAUAUGCUUGUGCCGACAUGAGGAUCACCCAUGUUGAGGAUAUGCGUCCUUCG
[1]
  apparent Kd: 6 nM
[2]
  apparent Kd: 16.9 nM

## ACUUAAAUACCCAAAAGUCGGGCGGAGGAUAUGGAGCUUCCACCACAUGAGGAUCACCCAUGUCUUCAGAAGGCCGCCCUUGGG
[3]
  apparent Kd: 89.6 nM
[4]
  apparent Kd: 8.79 nM

## UAUACACAUGAGGAUCACCCAUGUGAGGAUAUGUAAAAAAAACCGACGGUUUUUUUUUACAGAAGGCACAUAUA
[1]
  apparent Kd: 51.6 nM
[2]
  apparent Kd: 53.5 nM

## UUGUUGUGAGUAAGGAUAUGAUGCAGGAAACUGCGUCAGAAGGUACAUGAGGAUCACCCAUGUUAAUUUUGUUU
[1]
  apparent Kd: 16.8 nM
[2]
  apparent Kd: 23.5 nM

## ACAUGCAUUCGAGGAUAUCGGUGAUUAAUUCUACGAGAAGGCGAUUUAAGAUAUAUUGUUUUAGACAUGAGGAUCACCCAUGUA
[3]
  apparent Kd: 29 nM
[4]
  apparent Kd: 23.2 nM

## UUUUAUUAGUAAGGAUAUACUAGCGAUGAGCUUGUAGAAGGUACAGUCUUAUGUAUAACAUGUUAACAUGAGGAUCACCCAUGU
[3]
  apparent Kd: 38.6 nM
[4]
  apparent Kd: 22.4 nM

## AAUGGGCAGCAGAAGGCAUGUCUACGGACAUGAGGAUCACCCAUGUAGUAAAGCCGAAAGGCGCAUGAGGAUAUGCUGCCCUAA
[4]
  apparent Kd: 8.23 nM

## GGUUGGCGAGGAUAUACAUGAGGAUCACCCAUGUGGUCCUGUGGCUGGUCUAACCUUUGUAGAAGGCGCGGGUC
[1]
  apparent Kd: 225 nM
[2]
  apparent Kd: 186 nM

## GGAUGUCAAAGACAUCCAUAACGAACAUGAGGAUCACCCAUGUAGGAUAUGCUACUCAAAGAGUAGCAGAAGGACAUGUGCCUU
[1]
  apparent Kd: 33.6 nM
[2]
  apparent Kd: 269 nM

## UUUCUCGUUGUGAGGAUAUCGUUUUUGUUUUGGAUCGAGAAGGCACAUGAGGAUCACCCAUGUUUGUUGUGGUU
[1]
  apparent Kd: 119 nM
[2]
  apparent Kd: 87.7 nM

## CACGUCCACACAGGAUAUGCUGGACUUUGUCCAGCAGAAGGGUGACAACAUGAGGAUCACCCAUGUAGGACGUGUAUAUUUAAU
[3]
  apparent Kd: 1040 nM
[4]
  apparent Kd: 196 nM

## GACAUACAUGAGGAUCACCCAUGUACAAACGUACAAGGAUAUGUGUGGAAACCGUACUAUACAGAAGGUGUUUGUC
[3]
  apparent Kd: 47.6 nM
[4]
  apparent Kd: 41.5 nM

## CUUUUGUGAGGAUAUUAGUAGUAAUACAAUAGUAUUACUACUGAGAAGGCACAUGAGGAUCACCCAUGUUCCUC
[1]
  apparent Kd: 38.2 nM
[2]
  apparent Kd: 147 nM

## AACAGCUCGUCAGGAUAUAUUUUCUAAUUAUGUAUUUAUGUACAUGAGGAUCACCCAUGUUGUUAGUAGAAGGGACGAGCUGAA
[1]
  apparent Kd: 11.7 nM
[2]
  apparent Kd: 12.1 nM

## GGAUCUUGGGUCAGGAUAUGCUGACAGCCAUGUCAGCAGAAGGGACAUGAGGAUCACCCAUGUGCUCGGUUUUG
[1]
  apparent Kd: 10.3 nM
[2]
  apparent Kd: 18.1 nM

## UCAACCAGCGCCGGUUAAACAUGAGGAUCACCCAUGUACUCCAGAAGGCCGCCCAAGAACGGAGUGGAGGAUAUGGAGGUUCUC
[3]
  apparent Kd: 46.8 nM
[4]
  apparent Kd: 38.7 nM
